This note sets out measurements from ChEMBL document CHEMBL1156948, “Statistical molecular design of a focused salicylidene acylhydrazide library and multivariate QSAR of inhibition of type III secretion in the Gram-negative bacterium Yersinia” (Bioorg Med Chem, 2010).

The subject of test [1] is Yersinia pseudotuberculosis YPIII. Kind of test: Inhibition of T3S in Yersinia pseudotuberculosis YPIII expressing yopE-luxAB at 1.56 uM after 3 hrs by luciferase reporter gene assay. In a few lines:
(§1)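 Strain YPIII pIB102 (yopE-luxAB) grown overnight at room temperature in BHI with 5 mM EGTA and 20 mM MgCl2 (calcium depletion), adjusted to OD600 0.088–0.095. Compound added from DMSO at 1.56–200 µM final (eight concentrations). Shaken 1 h at room temperature, then 2 h at 37 °C. Decanal added and light emission read immediately. Triplicates, repeated at least three times.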
Background: In a reporter assay the amount or activity of a reporter protein is the signal.

For test [2] the test system is unchanged. Kind of test: Inhibition of T3S in Yersinia pseudotuberculosis YPIII expressing yopE-luxAB at 3.13 uM after 3 hrs by luciferase reporter gene assay. Summed up: as §1
For test [3] the test system is unchanged. In words: Inhibition of T3S in Yersinia pseudotuberculosis YPIII expressing yopE-luxAB at 6.25 uM after 3 hrs by luciferase reporter gene assay. In a few lines: as §1
The test system is the same in test [4]. In words: Inhibition of T3S in Yersinia pseudotuberculosis YPIII expressing yopE-luxAB at 12.5 uM after 3 hrs by luciferase reporter gene assay. Summed up:
as §1

Test [5] has the same test system. In words: Inhibition of T3S in Yersinia pseudotuberculosis YPIII expressing yopE-luxAB at 25 uM after 3 hrs by luciferase reporter gene assay. Summed up:
as §1

For test [6] the test system is unchanged. In words: Inhibition of T3S in Yersinia pseudotuberculosis YPIII expressing yopE-luxAB at 50 uM after 3 hrs by luciferase reporter gene assay. In a few lines:
as §1

The test system is the same in test [7]. Kind of test: Inhibition of T3S in Yersinia pseudotuberculosis YPIII expressing yopE-luxAB at 100 uM after 3 hrs by luciferase reporter gene assay. Summed up: as §1
For test [8] the test system is unchanged. In words: Inhibition of T3S in Yersinia pseudotuberculosis YPIII expressing yopE-luxAB at 200 uM after 3 hrs by luciferase reporter gene assay. In a few lines:
as §1

In test [9] the test system is Yersinia pseudotuberculosis. In words: Antibacterial activity against Yersinia pseudotuberculosis expressing pIB102 at 50 uM after 23 hrs by broth dilution assay. The format is functional, organism-based. Summed up:
(§2)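 Wild-type pIB102 grown overnight in LB at room temperature, diluted to OD600 = 0.1 in LB with 2.5 mM CaCl2. Compound added from DMSO stock to final 50 and 100 µM. Incubated at 37 °C with absorbance at 595 nm read over 23 h.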
On the technique in general: Dilution methods test growth across graded concentrations, often in twofold steps.

In test [10] the test system is Escherichia coli. In words: Antibacterial activity against Escherichia coli DH5[alpha] at 50 uM after 23 hrs by broth dilution assay. The format is functional, organism-based. In a few lines: (§3)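 Overnight LB culture of E. coli DH5α grown at 37 °C, diluted to OD600 0.1 in LB with 2.5 mM CaCl2; compound added from DMSO stock to final 50 or 100 µM. Incubated at 37 °C with absorbance at 595 nm followed over 23 h.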

Test [11] has as its system Yersinia pseudotuberculosis. Kind of test: Antibacterial activity against Yersinia pseudotuberculosis expressing pIB102 at 100 uM after 23 hrs by broth dilution assay. The format is functional, organism-based. In a few lines: as §2
The test system of test [12] is Escherichia coli. Kind of test: Antibacterial activity against Escherichia coli DH5[alpha] at 100 uM after 23 hrs by broth dilution assay. The format is functional, organism-based. In a few lines: as §3

Activity calls are given as the source filed them. The rule behind the calls is not given here.

`CC(C)(C)c1ccc(O)c(/C=N/NC(=O)c2ccc(Br)cc2)c1`: the inhibition in test [1] was determined as 4%; in [2], 0%; in [3] it was 19%; in [4] it was 29%; in test [5], 34%; in test [6], 39%. In addition, the inhibition in test [7] was 34%; in [8] it was 37%. Further, the outcome (in test [9]; in the test with Escherichia coli [10]; in [11]; in the test on Escherichia coli [12]) was inactive.

For `N#CCC(=O)N/N=C/c1cc(Br)ccc1O`, the inhibition in [1] was 0%; in test [2], 11%; in [3], 6%; in test [4], 22%; in test [5], 55%; in [6], 86%. Further, the inhibition in test [7] was 97%; in test [8], 99%. Also, the result (in test [9]; in the test with Escherichia coli [10]; in test [11]; with Escherichia coli [12]) was inactive.

For the compound `COc1cc(Br)cc(/C=N/NC(=O)c2sc3ccccc3c2Cl)c1O`, the inhibition in test [1] is -6%; in test [2] it was 10%; in test [3], 12%; in test [4], 20%; in test [5] it was 23%; in [6] it was 34%. Moreover, the results for the inhibition in [7] and in test [8] were 40% and 39%, respectively. Also, the result (in test [9]; with Escherichia coli [10]; in [11]; with Escherichia coli [12]) was inactive.

With `COc1ccc(Br)c(C(=O)N/N=C/c2cc(C(C)(C)C)ccc2O)c1`, the inhibition came out at 3% in test [1]; 0% in test [2]; 6% in test [3]; 26% in test [4]; 18% in test [5]; 33% in [6]. Moreover, the figures for the inhibition in test [7] and in test [8] were 22% and 20%, respectively. Also, the result (in test [9]; in the test on Escherichia coli [10]; in test [11]; in the test on Escherichia coli [12]) was inactive.

As to `O=C(N/N=C/c1ccc(Cl)cc1O)c1ccc(Br)cc1`, the inhibition was -6% in test [1]; 11% in [2]; 14% in [3]; 26% in [4]; 29% in test [5]; 27% in test [6]. In addition, the inhibition in [7] stood at 22%; in test [8], 10%. In addition, the result (in test [9]; in the test on Escherichia coli [10]; in test [11]; with Escherichia coli [12]) was inactive.

For `COc1ccc(/C=N/NC(=O)c2sc3ccccc3c2Cl)c(O)c1`, the inhibition was -2% in [1]; -2% in [2]; 10% in [3]; 12% in test [4]; 15% in test [5]; 27% in [6]. The inhibition in test [7] stood at 35%; in [8] it was 50%. Further, the result (in test [9]; in the test with Escherichia coli [10]; in [11]; in the test on Escherichia coli [12]) was inactive.

With `COc1cc(C(=O)N/N=C/c2cc(Cl)cc(Cl)c2O)cc(OC)c1OC`, the inhibition in [1] is -10%; in test [2] it was 13%; in [3] it was 8%; in test [4], 14%; in test [5], 18%; in test [6], 27%. In addition, the inhibition in test [7] came out at 29%; in test [8], 40%. Further, the result (in [9]; with Escherichia coli [10]; in test [11]; in the test on Escherichia coli [12]) was inactive.

Take `COc1ccc(/C=N/NC(=O)CCc2ccc(O)cc2)c(O)c1`: the inhibition in test [1] is -2%; in test [2] it was -1%; in test [3], 4%; in test [4], 16%; in [5], 12%; in [6] it was 22%. Further, the inhibition came to 45% in [7] and 88% in test [8]. The outcome (in [9]; in the test with Escherichia coli [10]; in test [11]; in the test on Escherichia coli [12]) was inactive.

Take `O=C(N/N=C/c1c(O)cc(O)cc1O)c1sc2ccccc2c1Cl`: the inhibition in test [1] came to 2%; in test [2], 10%; in test [3] it was 21%; in test [4] it was 33%; in [5] it was 44%; in [6] it was 70%. The inhibition worked out at 79% in test [7] and 87% in test [8]. The result (in test [9]; with Escherichia coli [10]; in test [11]; in the test on Escherichia coli [12]) was inactive.

`CC(C)(C)c1ccc(O)c(/C=N/NC(=O)CC23CC4CC(CC(C4)C2)C3)c1`: the inhibition is -6% in test [1]; 3% in [2]; 10% in test [3]; 13% in [4]; 17% in test [5]; 10% in test [6]. For the same compound, the inhibition in test [7] is 17%; in test [8], -1%. Further, the outcome (in test [9]; in the test with Escherichia coli [10]; in test [11]; with Escherichia coli [12]) was inactive.

Regarding `O=C(N/N=C/c1cccc(F)c1O)c1cccc(C(F)(F)F)c1`, the inhibition is -10% in test [1]; 3% in [2]; 5% in test [3]; 14% in test [4]; 30% in [5]; 32% in test [6]. The inhibition in test [7] was 48%; in [8], 65%. The outcome (in test [9]; in the test with Escherichia coli [10]; in test [11]; in the test with Escherichia coli [12]) was inactive.

`COc1cc(/C=N/NC(=O)c2cccc(C(F)(F)F)c2)c(O)c(OC)c1`: the inhibition in [1] is -10%; in test [2], 10%; in test [3], 21%; in test [4] it was 24%; in test [5] it was 39%; in test [6], 66%. For the same compound, the inhibition in test [7] worked out at 74%; in test [8] it was 75%. Also, the result (in [9]; with Escherichia coli [10]; in test [11]; in the test on Escherichia coli [12]) was inactive.

`CCN(CC)c1ccc(/C=N/NC(=O)c2cc(Cl)cc(Cl)c2)c(O)c1`: the inhibition is -6% in [1]; 19% in test [2]; 22% in [3]; 29% in test [4]; 34% in test [5]; 43% in test [6]. Further, the inhibition in test [7] and in test [8] was 46% throughout. For the same compound, the result (in [9]; in the test with Escherichia coli [10]; in test [11]; in the test with Escherichia coli [12]) was inactive.

Consider `O=C(N/N=C/c1cc(F)cc(Cl)c1O)c1cc(Cl)cc(Cl)c1`, for which the inhibition is -10% in test [1]; 4% in test [2]; 12% in [3]; 10% in test [4]; 11% in test [5]; 19% in test [6]. Besides, the inhibition came out at 24% in test [7] and 13% in [8]. In addition, the result (in test [9]; in the test with Escherichia coli [10]; in test [11]; in the test with Escherichia coli [12]) was inactive.

As to `COc1cc([N+](=O)[O-])cc(/C=N/NC(=O)CC#N)c1O`, the inhibition in test [1] is -4%; in [2], 4%; in test [3], 14%; in test [4], 24%; in test [5] it was 27%; in test [6], 39%. For the same compound, the inhibition in test [7] was 39%; in [8], 43%. In addition, the result (in test [9]; in the test on Escherichia coli [10]; in [11]; in the test on Escherichia coli [12]) was inactive.

For orientation: inhibition means the drop in the measured response relative to a control, in per cent.
